Source: PMC10350030 (bioRxiv, 2023)
Entries after “also recorded” stand apart in the source; their conditions may differ. One block for each molecule: values may come before it.

Tests used:
FAM-Aβ42 = FAM-Aβ42 (Homo sapiens, UniProt P05067); type: biochemical; conditions: for enhancement of CP-induced degradation of FAM-Aβ42 by anti-oxidants: compared with CP only group
mature iPS neurons = test: Toxicity study with iPS neuronal cells; type: cell-based; conditions: 24 hours, Tuj-1 staining; for neuritic continuity of neurons treated with Aβ oligomers: Aβ Oligomer (20 μM)
Outline: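 Neurons came from iPS cells differentiated from blood stem cells and were used as mature cultures 12 days after seeding. They were treated with Aβ oligomers (20 µM), with or without test compound. Neuronal morphology and neurite continuity were assessed by immunocytochemistry for Tuj-1, a neuronal class III β-tubulin marker.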

[1] = Fluorescence spectra of FAM-Aβ42 during incubation in PBS; type: physicochemical; conditions: PBS buffer, 0 to 60 minutes, peptide alone
SH-SY5Y cells = test: ApopTag fluorescein in situ apoptosis detection assay with Aβ42 oligomers; type: cell-based; conditions: Aβ oligomer (20 μM) and AO (2 μM), 24 hours, compared to the control group
[2] = system: hippocampal CA1 area from mouse brain slides; test: Extracellular fEPSP recording in hippocampal CA1 of brain slices; conditions: 1 hour
Outline: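 In hippocampal slices, the Schaffer collateral pathway was stimulated once every 15 s with 0.1 ms current pulses. Field potentials were recorded extracellularly in the CA1 stratum radiatum. fEPSP was measured as the negative deflection of the voltage trace from baseline. Maximal amplitude was summarised for four groups: control, Aβ (1 µM), test compound (0.1 µM), and Aβ plus test compound.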

Sequence of FAM-Aβ42 (P05067 672-713): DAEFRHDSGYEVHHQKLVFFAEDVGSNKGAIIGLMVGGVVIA

effect of EDTA on Cu/Vc-induced degradation of FAM-Aβ42 (FAM-Aβ42; Cu(II)/EDTA/Vc (1:10:20), control experiment): inhibited the degradation
Molecule: O=C(O)CN(CCN(CC(=O)O)CC(=O)O)CC(=O)O [EDTA]

degradation enhancement by Vc when incubated with AO (FAM-Aβ42; AO/Vc versus AO): no significant degradation enhancement
Molecule: O=C1O[C@H]([C@@H](O)CO)C(O)=C1O [Vc, Vitamin C]

Molecule: COc1cc(/C=C/C(=O)CC(=O)/C=C/c2ccc(O)c(OC)c2)ccc1O [curcumin]
enhancement of CP-induced degradation of FAM-Aβ42 by anti-oxidants (FAM-Aβ42): neither of these anti-oxidants could enhance the degradation

Molecule: NCCc1ccc(O)c(O)c1 [dopamine]
enhancement of CP-induced degradation of FAM-Aβ42 by anti-oxidants (FAM-Aβ42): neither of these anti-oxidants could enhance the degradation

Molecule: NC[C@H](O)c1ccc(O)c(O)c1 [norepinephrine]
enhancement of CP-induced degradation of FAM-Aβ42 by anti-oxidants (FAM-Aβ42): neither of these anti-oxidants could enhance the degradation

Molecule: Oc1ccc(/C=C/c2cc(O)cc(O)c2)cc1 [resveratrol]
enhancement of CP-induced degradation of FAM-Aβ42 by anti-oxidants (FAM-Aβ42): neither of these anti-oxidants could enhance the degradation

Molecule: Aβ oligomers: Aβ42 oligomers prepared from Aβ42 peptide in F12 media at 4°C for 24 hours [reference compound]
neuritic continuity of neurons treated with Aβ oligomers (mature iPS neurons): apparent broken neuritic segments
neuritic continuity of neurons treated with Aβ oligomers (mature iPS neurons; listed as Aβ Oligomer): loss of neuritic continuity

Molecule: FAM-Aβ42: a fluorescent dye conjugated Aβ [reference compound]
fluorescence intensity of FAM-Aβ42 during incubation (aggregation-induced fluorescence quenching) [1]: gradually decreasing

AO-mediated cleavage of FAM-Aβ42 under N2 (FAM-Aβ42; N2 gas bubbled into the incubation buffer before incubation): considerably reduced
cleavage of FAM-Aβ42 (FAM-Aβ42; after 4 hours of incubation with AO): more than 50%
Molecule: ascorbate oxidase [AO]
level of cell apoptosis (SH-SY5Y cells): significantly reduced
neuritic continuity of neurons treated with Aβ oligomers mixed with AO (mature iPS neurons; Aβ Oligomer (20 μM) and AO (2 μM)): no apparent broken segments; also recorded: normal length neurites
change of fEPSP magnitude by AO alone ([2]; AO alone (0.1 µM)): did not cause significant changes
maximal fEPSP amplitude, Ab-AO group ([2]; slices incubated with 1 µM Ab and 0.1 µM AO, mean ± SE): 3.61± 0.49 mV

Molecule: vitamin E
enhancement of CP-induced degradation of FAM-Aβ42 by anti-oxidants (FAM-Aβ42): neither of these anti-oxidants could enhance the degradation
